# Laboratory results from ChEMBL document CHEMBL1138520, “Molecular and conformational determinants of pituitary adenylate cyclase-activating polypeptide (PACAP) for activation of the PAC1 receptor” (J Med Chem, 2009).
# Where a SMILES comes first, the peptide text is derived from it. [ ]: non-standard residue; d: D form. Bip = N[C@@H](Cc1ccc(-c2ccccc2)cc1)C(=O)O; Cha = N[C@@H](CC1CCCCC1)C(=O)O; Aib = CC(C)(N)C(=O)O
# Assays:
# [1] = biological target: T1, Pituitary adenylate cyclase-activating polypeptide type I receptor (Homo sapiens, UniProt P41586); experiment: Displacement of [125I]Ac-PACAP27 from human recombinant PAC1 receptor expressed in CHO cells by gamma- counter; type: cell-based
# Target sequence in this assay (P41586 whole entry): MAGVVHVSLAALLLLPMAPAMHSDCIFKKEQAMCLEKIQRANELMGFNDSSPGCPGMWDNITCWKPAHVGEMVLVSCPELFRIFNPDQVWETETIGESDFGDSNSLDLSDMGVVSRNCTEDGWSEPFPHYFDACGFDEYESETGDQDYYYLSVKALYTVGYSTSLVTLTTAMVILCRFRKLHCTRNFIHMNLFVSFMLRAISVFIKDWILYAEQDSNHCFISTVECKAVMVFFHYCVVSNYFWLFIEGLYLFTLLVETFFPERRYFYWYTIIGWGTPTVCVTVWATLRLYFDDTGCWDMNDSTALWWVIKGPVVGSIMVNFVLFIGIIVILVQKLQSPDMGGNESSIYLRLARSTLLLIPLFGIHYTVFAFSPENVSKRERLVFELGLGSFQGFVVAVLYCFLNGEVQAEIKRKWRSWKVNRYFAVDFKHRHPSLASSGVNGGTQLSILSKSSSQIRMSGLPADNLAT
# [2] = biological target: T1, Pituitary adenylate cyclase-activating polypeptide type I receptor; experiment: Agonist activity at human recombinant PAC1 receptor expressed in CHO cells assessed as PACAP38-induced calcium mobilization by FLIPR assay; type: functional, cell-based
# Procedure, shortened: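 CHO cells stably expressing recombinant human PAC1, plated 24 h before assay, loaded with fluo-4 AM for 60 min at 37 °C in the dark, then rinsed into HBSS for 15 min at 37 °C. EC50 and efficacy came from nonlinear regression; 4-10 independent assays in duplicate.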
# Target sequence in this assay (P41586 whole entry): as above
# [3] = biological target: T1, Pituitary adenylate cyclase-activating polypeptide type I receptor; experiment: Agonist activity at human recombinant PAC1 receptor expressed in CHO cells assessed as PACAP38-induced calcium mobilization by FLIPR assay relative to PACAP38; type: functional, cell-based
# Procedure, shortened: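 CHO cells stably expressing recombinant human PAC1, plated 24 h before assay, loaded with fluo-4 AM for 60 min at 37 °C in the dark, then rinsed into HBSS for 15 min at 37 °C. Peptide was added 18 s into a 150 s read (ex 480/em 525 nm), at final concentrations of 1 × 10-12 to 1 × 10^-5 M. Response was normalised to 1 × 10^-5 M PACAP38 on each plate. EC50 and efficacy came from nonlinear regression; 4-10 independent assays in duplicate.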
# Target sequence in this assay (P41586 21-468 limits assumed): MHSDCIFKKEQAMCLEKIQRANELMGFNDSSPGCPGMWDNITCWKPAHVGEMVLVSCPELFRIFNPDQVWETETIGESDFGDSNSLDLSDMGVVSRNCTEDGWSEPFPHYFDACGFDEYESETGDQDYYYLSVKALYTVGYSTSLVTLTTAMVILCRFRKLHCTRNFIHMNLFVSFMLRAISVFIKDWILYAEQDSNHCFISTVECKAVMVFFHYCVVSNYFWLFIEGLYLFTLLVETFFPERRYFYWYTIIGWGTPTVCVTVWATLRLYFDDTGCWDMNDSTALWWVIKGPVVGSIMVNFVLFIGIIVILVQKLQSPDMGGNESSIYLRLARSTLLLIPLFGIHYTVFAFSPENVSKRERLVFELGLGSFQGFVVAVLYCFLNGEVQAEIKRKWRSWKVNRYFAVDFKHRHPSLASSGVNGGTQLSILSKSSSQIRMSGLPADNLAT
Compound,IC50 [1],EC50 [2],Emax [3]
CC[C@H](C)[C@H](NC(=O)CNC(=O)[C@H](CC(N)=O)NC(=O)[C@H](CO)NC(=O)[C@@H](N)Cc1cnc[nH]1)C(=O)N[C@@H](Cc1ccccc1)C(=O)N[C@H](C(=O)N[C@@H](CC(=O)O)C(=O)N[C@@H](CO)C(=O)N[C@@H](Cc1ccc(O)cc1)C(=O)N[C@@H](CO)C(=O)N[C@@H](CCCNC(=N)N)C(=O)N[C@@H](Cc1ccc(O)cc1)C(=O)N[C@@H](CCCNC(=N)N)C(=O)N[C@@H](CCCCN)C(=O)N[C@@H](CCC(N)=O)C(=O)N[C@@H](CCSC)C(=O)N[C@@H](C)C(=O)N[C@H](C(=O)N[C@@H](CCCCN)C(=O)N[C@@H](CCCCN)C(=O)N[C@@H](Cc1ccc(O)cc1)C(=O)N[C@@H](CC(C)C)C(=O)N[C@@H](C)C(=O)N[C@@H](C)C(=O)N[C@H](C(=O)N[C@@H](CC(C)C)C(N)=O)C(C)C)C(C)C)[C@@H](C)O,284 nM,140 nM,91.2%
CSCC[C@H](NC(=O)[C@H](CCC(N)=O)NC(=O)[C@H](CCCCN)NC(=O)[C@H](CCCNC(=N)N)NC(=O)[C@H](Cc1ccc(O)cc1)NC(=O)[C@H](CCCNC(=N)N)NC(=O)[C@H](CO)NC(=O)[C@H](Cc1ccc(O)cc1)NC(=O)[C@H](CO)NC(=O)[C@H](CC(=O)O)NC(=O)[C@@H](NC(=O)[C@H](Cc1ccccc1)NC(=O)[C@H](C)NC(=O)CNC(=O)[C@H](CC(=O)O)NC(=O)[C@H](CO)NC(=O)[C@@H](N)Cc1cnc[nH]1)[C@@H](C)O)C(=O)N[C@@H](C)C(=O)N[C@H](C(=O)N[C@@H](CCCCN)C(=O)N[C@@H](CCCCN)C(=O)N[C@@H](Cc1ccc(O)cc1)C(=O)N[C@@H](CC(C)C)C(=O)N[C@@H](C)C(=O)N[C@@H](C)C(=O)N[C@H](C(=O)N[C@@H](CC(C)C)C(N)=O)C(C)C)C(C)C,60.7 nM,39.8 nM,99.2%
CSCC[C@H](NC(=O)[C@H](CCC(N)=O)NC(=O)[C@H](CCCCN)NC(=O)[C@H](CCCNC(=N)N)NC(=O)[C@H](Cc1ccc(O)cc1)NC(=O)[C@H](CCCNC(=N)N)NC(=O)[C@H](CO)NC(=O)[C@H](Cc1ccc(O)cc1)NC(=O)[C@H](CO)NC(=O)[C@H](CC(=O)O)NC(=O)[C@@H](NC(=O)[C@H](Cc1ccccc1)NC(=O)[C@H](C)NC(=O)CNC(=O)[C@H](CC(=O)O)NC(=O)[C@H](CO)NC(=O)[C@@H](N)Cc1cnc[nH]1)[C@@H](C)O)C(=O)N[C@@H](C)C(=O)N[C@H](C(=O)N[C@@H](CCCCN)C(=O)N[C@@H](CCCCN)C(=O)N[C@@H](Cc1ccc(O)cc1)C(=O)N[C@@H](CC(C)C)C(=O)N[C@@H](C)C(=O)N[C@@H](C)C(=O)N[C@H](C(=O)N[C@@H](CC(C)C)C(=O)NCC(=O)N[C@@H](CCCCN)C(=O)N[C@@H](CCCNC(=N)N)C(=O)N[C@@H](Cc1ccc(O)cc1)C(=O)N[C@@H](CCCCN)C(=O)N[C@@H](CCC(N)=O)C(=O)N[C@@H](CCCNC(=N)N)C(=O)N[C@H](C(=O)N[C@@H](CCCCN)C(=O)N[C@@H](CC(N)=O)C(=O)N[C@@H](CCCCN)C(N)=O)C(C)C)C(C)C)C(C)C (H-HSDGAFTDSYSRYRKQMAVKKYLAAVLGKRYKQRVKNK-NH2),34.4 nM,9.6 nM,88.3%
CSCC[C@H](NC(=O)[C@H](CCC(N)=O)NC(=O)[C@H](CCCCN)NC(=O)[C@H](CCCNC(=N)N)NC(=O)[C@H](Cc1ccc(O)cc1)NC(=O)[C@H](CCCNC(=N)N)NC(=O)[C@H](CO)NC(=O)[C@H](Cc1ccc(O)cc1)NC(=O)[C@H](CO)NC(=O)[C@H](CC(=O)O)NC(=O)[C@@H](NC(=O)[C@H](Cc1ccccc1)NC(=O)[C@H](CC(C)C)N1CC[C@H](NC(=O)[C@H](CC(=O)O)NC(=O)[C@H](CO)NC(=O)[C@@H](N)Cc2cnc[nH]2)C1=O)[C@@H](C)O)C(=O)N[C@@H](C)C(=O)N[C@H](C(=O)N[C@@H](CCCCN)C(=O)N[C@@H](CCCCN)C(=O)N[C@@H](Cc1ccc(O)cc1)C(=O)N[C@@H](CC(C)C)C(=O)N[C@@H](C)C(=O)N[C@@H](C)C(=O)N[C@H](C(=O)N[C@@H](CC(C)C)C(N)=O)C(C)C)C(C)C,1980 nM,1030 nM,54.1%
CC[C@H](C)[C@H](NC(=O)C(C)(C)NC(=O)[C@H](CC(=O)O)NC(=O)[C@H](CO)NC(=O)[C@@H](N)Cc1cnc[nH]1)C(=O)N[C@@H](Cc1ccccc1)C(=O)N[C@H](C(=O)N[C@@H](CC(=O)O)C(=O)N[C@@H](CO)C(=O)N[C@@H](Cc1ccc(O)cc1)C(=O)N[C@@H](CO)C(=O)N[C@@H](CCCNC(=N)N)C(=O)N[C@@H](Cc1ccc(O)cc1)C(=O)N[C@@H](CCCNC(=N)N)C(=O)N[C@@H](CCCCN)C(=O)N[C@@H](CCC(N)=O)C(=O)N[C@@H](CCSC)C(=O)N[C@@H](C)C(=O)N[C@H](C(=O)N[C@@H](CCCCN)C(=O)N[C@@H](CCCCN)C(=O)N[C@@H](Cc1ccc(O)cc1)C(=O)N[C@@H](CC(C)C)C(=O)N[C@@H](C)C(=O)N[C@@H](C)C(=O)N[C@H](C(=O)N[C@@H](CC(C)C)C(=O)NCC(=O)N[C@@H](CCCCN)C(=O)N[C@@H](CCCNC(=N)N)C(=O)N[C@@H](Cc1ccc(O)cc1)C(=O)N[C@@H](CCCCN)C(=O)N[C@@H](CCC(N)=O)C(=O)N[C@@H](CCCNC(=N)N)C(=O)N[C@H](C(=O)N[C@@H](CCCCN)C(=O)N[C@@H](CC(N)=O)C(=O)N[C@@H](CCCCN)C(N)=O)C(C)C)C(C)C)C(C)C)[C@@H](C)O (H-HSD[Aib]IFTDSYSRYRKQMAVKKYLAAVLGKRYKQRVKNK-NH2),9.2 nM,3.3 nM,84%

# Now those with a lower IC50 [1], led by results:
IC50 [1],EC50 [2],Emax [3],Compound
6.5 nM,0.7 nM,110%,CC[C@H](C)[C@H](NC(=O)CNC(=O)[C@H](CC(=O)O)NC(=O)[C@H](CO)NC(=O)[C@@H](N)Cc1cnc[nH]1)C(=O)N[C@@H](Cc1cccc2ccccc12)C(=O)N[C@H](C(=O)N[C@@H](CC(=O)O)C(=O)N[C@@H](CO)C(=O)N[C@@H](Cc1ccc(O)cc1)C(=O)N[C@@H](CO)C(=O)N[C@@H](CCCNC(=N)N)C(=O)N[C@@H](Cc1ccc(O)cc1)C(=O)N[C@@H](CCCNC(=N)N)C(=O)N[C@@H](CCCCN)C(=O)N[C@@H](CCC(N)=O)C(=O)N[C@@H](CCSC)C(=O)N[C@@H](C)C(=O)N[C@H](C(=O)N[C@@H](CCCCN)C(=O)N[C@@H](CCCCN)C(=O)N[C@@H](Cc1ccc(O)cc1)C(=O)N[C@@H](CC(C)C)C(=O)N[C@@H](C)C(=O)N[C@@H](C)C(=O)N[C@H](C(=O)N[C@@H](CC(C)C)C(N)=O)C(C)C)C(C)C)[C@@H](C)O
6.6 nM,2.6 nM,97.7%,CC[C@H](C)[C@H](NC(=O)CNC(=O)[C@H](CC(=O)O)NC(=O)[C@H](CO)NC(=O)[C@@H](N)Cc1cnc[nH]1)C(=O)N[C@@H](CC1CCCCC1)C(=O)N[C@H](C(=O)N[C@@H](CC(=O)O)C(=O)N[C@@H](CO)C(=O)N[C@@H](Cc1ccc(O)cc1)C(=O)N[C@@H](CO)C(=O)N[C@@H](CCCNC(=N)N)C(=O)N[C@@H](Cc1ccc(O)cc1)C(=O)N[C@@H](CCCNC(=N)N)C(=O)N[C@@H](CCCCN)C(=O)N[C@@H](CCC(N)=O)C(=O)N[C@@H](CCSC)C(=O)N[C@@H](C)C(=O)N[C@H](C(=O)N[C@@H](CCCCN)C(=O)N[C@@H](CCCCN)C(=O)N[C@@H](Cc1ccc(O)cc1)C(=O)N[C@@H](CC(C)C)C(=O)N[C@@H](C)C(=O)N[C@@H](C)C(=O)N[C@H](C(=O)N[C@@H](CC(C)C)C(=O)NCC(=O)N[C@@H](CCCCN)C(=O)N[C@@H](CCCNC(=N)N)C(=O)N[C@@H](Cc1ccc(O)cc1)C(=O)N[C@@H](CCCCN)C(=O)N[C@@H](CCC(N)=O)C(=O)N[C@@H](CCCNC(=N)N)C(=O)N[C@H](C(=O)N[C@@H](CCCCN)C(=O)N[C@@H](CC(N)=O)C(=O)N[C@@H](CCCCN)C(N)=O)C(C)C)C(C)C)C(C)C)[C@@H](C)O (H-HSDGI[Cha]TDSYSRYRKQMAVKKYLAAVLGKRYKQRVKNK-NH2)
5.4 nM,1.1 nM,105%,CC[C@H](C)[C@H](NC(=O)CNC(=O)[C@H](CC(=O)O)NC(=O)[C@H](CO)NC(=O)[C@@H](N)Cc1cnc[nH]1)C(=O)N[C@@H](Cc1ccc(-c2ccccc2)cc1)C(=O)N[C@H](C(=O)N[C@@H](CC(=O)O)C(=O)N[C@@H](CO)C(=O)N[C@@H](Cc1ccc(O)cc1)C(=O)N[C@@H](CO)C(=O)N[C@@H](CCCNC(=N)N)C(=O)N[C@@H](Cc1ccc(O)cc1)C(=O)N[C@@H](CCCNC(=N)N)C(=O)N[C@@H](CCCCN)C(=O)N[C@@H](CCC(N)=O)C(=O)N[C@@H](CCSC)C(=O)N[C@@H](C)C(=O)N[C@H](C(=O)N[C@@H](CCCCN)C(=O)N[C@@H](CCCCN)C(=O)N[C@@H](Cc1ccc(O)cc1)C(=O)N[C@@H](CC(C)C)C(=O)N[C@@H](C)C(=O)N[C@@H](C)C(=O)N[C@H](C(=O)N[C@@H](CC(C)C)C(=O)NCC(=O)N[C@@H](CCCCN)C(=O)N[C@@H](CCCNC(=N)N)C(=O)N[C@@H](Cc1ccc(O)cc1)C(=O)N[C@@H](CCCCN)C(=O)N[C@@H](CCC(N)=O)C(=O)N[C@@H](CCCNC(=N)N)C(=O)N[C@H](C(=O)N[C@@H](CCCCN)C(=O)N[C@@H](CC(N)=O)C(=O)N[C@@H](CCCCN)C(N)=O)C(C)C)C(C)C)C(C)C)[C@@H](C)O (H-HSDGI[Bip]TDSYSRYRKQMAVKKYLAAVLGKRYKQRVKNK-NH2)
8.5 nM,2.3 nM,89.2%,CC[C@H](C)[C@H](NC(=O)CNC(=O)[C@H](CC(=O)O)NC(=O)[C@@H]1C[C@@H](O)CN1C(=O)[C@@H](N)Cc1cnc[nH]1)C(=O)N[C@@H](Cc1ccccc1)C(=O)N[C@H](C(=O)N[C@@H](CC(=O)O)C(=O)N[C@@H](CO)C(=O)N[C@@H](Cc1ccc(O)cc1)C(=O)N[C@@H](CO)C(=O)N[C@@H](CCCNC(=N)N)C(=O)N[C@@H](Cc1ccc(O)cc1)C(=O)N[C@@H](CCCNC(=N)N)C(=O)N[C@@H](CCCCN)C(=O)N[C@@H](CCC(N)=O)C(=O)N[C@@H](CCSC)C(=O)N[C@@H](C)C(=O)N[C@H](C(=O)N[C@@H](CCCCN)C(=O)N[C@@H](CCCCN)C(=O)N[C@@H](Cc1ccc(O)cc1)C(=O)N[C@@H](CC(C)C)C(=O)N[C@@H](C)C(=O)N[C@@H](C)C(=O)N[C@H](C(=O)N[C@@H](CC(C)C)C(N)=O)C(C)C)C(C)C)[C@@H](C)O
